Bioassay records: PubChem BioAssay, several laboratories
In the library only some 2% were active in any assay of this set; here they are far more common.
Hck Nef HTS: blocks Nef-activated human Hck kinase | P08631 | Recombinant Hck-YEEI plus Nef, Z-Lyte FRET kinase assay | inhibition, % at 20 µM | 0.68% of 220,000 active | AID 463187;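 active = Hck-Nef kinase inhibition above about 50%, limit read from the data; inactive = inhibition below that limit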;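 also: 0% = DMSO with Hck plus Nef and 100% = Hck alone without Nef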
14-3-3 Bad PPI: disrupts binding of bovine 14-3-3 zeta to phospho-Bad peptide; TR-FRET 14-3-3zeta/Dy647-pBad peptide displacement, 1 h; 0.71% of 220,000 active; inhibition, % at 21.7 µM; P63103;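 active = inhibition above about 70%, limit read from the data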;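 also: 0% = full 14-3-3 plus peptide FRET controls and 100% = background without 14-3-3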
NCF1 inh: p47phox (human) inhibition; P14598; p47phox/p22phox peptide binding, fluorescence polarization, 2 h; inhibition, % at 24.7 µM; 0.53% of 220,000 active; AID 1274;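 also: 0% = p47phox with labelled peptide and 100% = labelled peptide alone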
Target sequence (P14598 whole entry, looked up): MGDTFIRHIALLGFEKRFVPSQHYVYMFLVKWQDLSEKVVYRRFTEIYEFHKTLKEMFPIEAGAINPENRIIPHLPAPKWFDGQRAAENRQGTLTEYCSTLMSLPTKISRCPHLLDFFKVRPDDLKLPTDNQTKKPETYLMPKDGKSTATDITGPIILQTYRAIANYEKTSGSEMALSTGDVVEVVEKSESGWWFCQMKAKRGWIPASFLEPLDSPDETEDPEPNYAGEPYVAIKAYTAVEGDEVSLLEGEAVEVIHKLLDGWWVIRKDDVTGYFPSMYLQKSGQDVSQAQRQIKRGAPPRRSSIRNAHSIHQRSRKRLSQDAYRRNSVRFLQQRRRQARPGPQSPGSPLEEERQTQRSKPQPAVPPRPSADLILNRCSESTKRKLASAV
eIF4E 4G PPI: inhibitors of eIF4E and eIF4G interaction in translation initiation; TR-FRET eIF4E-eIF4GI(517-606) binding, 2 h; P63073+Q04637; 0.37% of 220,000 active; AID 782; inhibition, % at 21.7 µM;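 also: 0% = full FRET control wells and 100% = background wells lacking eIF4GI fragment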
Diaph act CS: diaphorase activation or chemical reduction counter-screen | Diaphorase/resazurin coupled assay, resorufin fluorescence, 16 min; stronger effect = higher value; 1 = vehicle wells, 0 = NADH-free wells | activation factor at 20 µM | 0.005% of 190,000 active;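 active = diaphorase activity raised at least twofold by the compound at 20 µM; inactive = activation factor below 2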
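Material: bacterial diaphorase enzyme (C. kluyveri); amount: enzyme 0.07 U/mL final; reagent: NADH substrate 0.114 mM plus resazurin dye 0.1 mM, final; doses: single compound dose of 20 µM, 1% DMSO final; timing: 16 min enzyme reaction, ambient temperature; measured by: fluorescence of resorufin, 544 nm excitation, 590 nm emission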
Hck Nef conf: Hck-Nef kinase inhibition, confirmation; 28% of 1,300 active; Recombinant Hck-YEEI:Nef, Z-Lyte FRET kinase assay; calls only at 10 µM; AID 463188; shares compounds with Hck Nef HTS;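 active = average inhibition of at least 50%, with Z-scores no higher than 3 in both the phospho-tyrosine peptide and fluorescence counterscreens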
* marks the source's active call; other numbers are inactive results; i = inactive; x = no result shown; + = active, no number; [ ] = another dose, or the depositor's remark.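 The calls were made as follows, unless noted: active = inhibition above about 30% (limit read from the data); inactive = the rest.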

SMILES | Hck Nef HTS | 14-3-3 Bad PPI | NCF1 inh | eIF4E 4G PPI | Diaph act CS | others
CC1(NC(=O)NCc2ccccc2)CCS(=O)(=O)C1 (configuration not stated) | 16 | -5 | -2 | 0 | 0.8
COc1ccc2nc(C)cc(SCC(=O)Nc3c(C)cccc3C)c2c1 | 78* | 41 | 25 | 13 | 0.9 | Hck Nef conf=i
O=C(NCc1ccccc1)C1COc2ccccc2O1 (configuration not stated) | 4 | -2 | 6 | -1 | 1.1
Cc1cc(N2CCC(C)CC2)c(F)cc1[N+](=O)[O-] | 2 | 3 | -3 | 3 | 0.9
N=C1S/C(=C\c2ccc(-c3cccc(Cl)c3)o2)C(=O)N1c1nccs1 | 51* | 74*[fluorescence artefact?] | 18 | 12 | 0.9 | Hck Nef conf=i
O=c1cc(N=Nc2ccc(Cl)cc2)[nH]c(=O)[nH]1 | 2 | -1 | -8 | 0 | x
C#CCSc1nc(=O)c2cccnc2n1-c1ccc(C)cc1 | -4 | 3 | 7 | 0 | x
COc1ccc(Nc2nc(-c3ccccc3)c3ccccc3n2)cc1 | 1 | -2 | -1 | 3 | 0.8
COc1ccc(/C=C2\C(=O)ON=C2c2cccc([N+](=O)[O-])c2)cc1 | 53* | -5 | -5 | 3 | 0.8 | Hck Nef conf=i
CCOC(=O)/C(C#N)=C1/SC(CCO)C(=O)N1c1ccccc1 (configuration not stated) | 54* | -6 | -8 | -2 | 0.8 | Hck Nef conf=i
CCOC(=O)c1c(C)n(OCc2ccccc2)c2ccc3nonc3c12 | -1 | -1 | -4 | -5 | 0.8
COc1ccc(NC(=O)c2ccc(Cl)nc2)cc1S(=O)(=O)N1CCCCC1 | -8 | 91* | -9 | -3 | 0.9
Cc1ccc(SCc2c(-c3ccccc3)nn(C)c2Cl)cc1 | 1 | -9 | 1 | -14 | 0.9
O=C(O)c1ccc2nc(-c3ccco3)c(-c3ccco3)nc2c1 | 52* | 22 | -3 | 12 | 0.2 | Hck Nef conf=i
CCC(=C(c1ccc(OC)cc1)c1ccc(OC)cc1)c1cn(CC(O)CN2CCN(C)CC2)c2ccccc12 (configuration not stated) | 111* | 96*[fluorescence artefact?] | 78* | 0 | 1.3 | Hck Nef conf=i
O=C(N1CCOCC1)N1CCC(c2nc(-c3ccc(S(=O)(=O)N4CCOCC4)cc3)no2)CC1 | 2 | 73* | 3 | 2 | 0.9
O=C(NN1C(=O)/C(=C/C=C/c2ccco2)SC1=S)c1ccncc1 | 90* | 71* | -84 | 37* | x | Hck Nef conf=i
Cc1cc(C(F)(F)F)nn1Cc1n[nH]c(=S)n1-c1ccc(Cl)cc1 | 1 | 27 | 31* | 7 | 0.8
Nc1cc(Cl)ccc1N1C(=O)CCC1=O | 2 | -2 | 31* | 6 | x
CCOC(=O)N1CCC(N2CCN(S(=O)(=O)c3ccc4ccccc4c3)CC2)CC1 | 5 | 70* | 0 | -5 | 0.8
COc1ccc(CCNC(=O)COC(=O)CCC(=O)c2ccc(F)cc2)cc1 | 8 | 3 | -8 | 3 | 1
CCCCn1c(NC(=O)c2ccco2)c(S(=O)(=O)c2ccc(C)cc2)c2nc3ccccc3nc21 | 49 | 6 | -29 | 5 | 0.3
Cc1ccc(S(=O)(=O)c2c(N)n(CCC(C)C)c3nc4ccccc4nc23)cc1 | 22 | 9 | -9 | 2 | 0.8
COc1ccccc1/C=C/C(=O)c1c2c(c(C)[nH]c1=O)CCCC2 | 0 | -6 | -16 | 67* | 0.8
COc1ccc(/C=N/Nc2ncnc3c2[nH]c2ccc(C)cc23)c(OC)c1OC | 69* | 87* | 7 | 9 | x | Hck Nef conf=+
NC(=S)n1[nH]c(-c2ccc([N+](=O)[O-])cc2)c(N=Nc2cccc(Cl)c2)c1=O | x | 88* | 7 | 27 | 0.5 | Hck Nef conf=+
CC(C)Cn1c(N)c(C(=O)COC(=O)c2ccc([N+](=O)[O-])o2)c(=O)n(C)c1=O | 18 | 7 | -1 | 5 | 0.8
COc1ccc(C(=O)C[n+]2cn(C(F)F)c3ccccc32)c(F)c1 | 29 | -10 | 1 | -3 | 0.8
Cc1ccc(Nc2ncnc3c2nnn3Cc2ccccc2)cc1 | -4 | 1 | 1 | 4 | x
